Laboratory results as given in publication PMC4486263 (Journal of biomolecular screening, 2014).
“Also recorded” adds a separate entry of the source.

Key:
[1] = molecular target: CtBP1-E1A peptide interaction (Homo sapiens, UniProt Q13363); experiment: Fluorescence polarization assay with FITC-labeled E1A 14-mer peptide; format: binding; conditions: for disruption of the CtBP1-peptide interaction (in words): up to 100 μM
Six1-Eya2 interaction = molecular target: T1, Six1-Eya2 interaction (Homo sapiens, UniProt O00167+Q15475); experiment: Counterscreen AlphaScreen assay, Six1-Eya2; format: binding; conditions: 20 nM to 50 μM
T1 sequence (Q15475 1-284): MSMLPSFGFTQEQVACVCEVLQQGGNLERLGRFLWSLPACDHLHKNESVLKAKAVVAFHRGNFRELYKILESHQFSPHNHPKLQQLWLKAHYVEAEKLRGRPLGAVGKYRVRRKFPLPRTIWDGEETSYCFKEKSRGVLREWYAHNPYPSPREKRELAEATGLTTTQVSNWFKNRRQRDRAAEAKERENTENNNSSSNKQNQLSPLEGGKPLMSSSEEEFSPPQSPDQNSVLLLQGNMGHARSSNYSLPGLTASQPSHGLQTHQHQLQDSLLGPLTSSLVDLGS
T1 sequence (O00167 1-538): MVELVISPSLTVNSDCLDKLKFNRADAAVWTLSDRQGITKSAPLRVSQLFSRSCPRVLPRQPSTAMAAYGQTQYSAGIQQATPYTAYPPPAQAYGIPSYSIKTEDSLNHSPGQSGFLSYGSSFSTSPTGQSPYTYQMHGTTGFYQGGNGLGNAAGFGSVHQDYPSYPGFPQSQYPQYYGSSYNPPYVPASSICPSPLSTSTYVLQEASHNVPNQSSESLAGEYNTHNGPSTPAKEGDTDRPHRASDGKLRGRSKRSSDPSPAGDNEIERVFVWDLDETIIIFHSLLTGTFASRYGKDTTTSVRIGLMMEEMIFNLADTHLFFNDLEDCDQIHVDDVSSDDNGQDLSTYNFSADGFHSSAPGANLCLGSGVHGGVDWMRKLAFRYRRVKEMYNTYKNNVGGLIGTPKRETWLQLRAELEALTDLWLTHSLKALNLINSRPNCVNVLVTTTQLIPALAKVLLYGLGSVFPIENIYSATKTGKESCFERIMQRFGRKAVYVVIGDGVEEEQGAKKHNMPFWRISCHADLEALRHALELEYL
Method in brief: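 Counterscreen AlphaScreen with 200 nM 6xHis-Eya2 and GST-Six1 in 50 mM Tris pH 8.0, 250 mM NaCl, 0.05% BSA, 0.02% Tween-20. Test compound was added at 20 nM to 50 μM. Glutathione donor and Ni-chelate acceptor beads were added from a 25 ng/μL (each) bead solution. Incubated 2 h at 25 °C, then read in AlphaScreen mode.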

CtBP1-E1A interaction [2] = molecular target: T2, CtBP1-E1A interaction (Homo sapiens, UniProt Q13363); experiment: CtBP1-E1A AlphaScreen assay; format: binding; conditions: for disruption of the CtBP1-E1A interaction (in words): up to 100 μM
NCI 60 tumor-cell panel = conditions: ref http://dtp.nci.nih.gov/; cited from earlier work
[3] = test system: CtBP1-mediated repression of the E-cadherin promoter; experiment: E-cadherin promoter luciferase reporter assay in H1299 cells; format: cell-based; conditions: 18 hrs, normalized to Renilla
Method in brief: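 H1299 cells were seeded at 2000 cells/well and adhered overnight. FuGENE 6 transfection used 30 ng/well pGL3-E-cadherin promoter plus 10 ng/well Renilla luciferase. After 10 h, cells were treated with varying test compound concentrations for a further 18 h. Passive lysis, then dual-luciferase measurement with Firefly normalised to Renilla.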

[4] = test system: MEF3 promoter (SIX1 transcriptional complex); experiment: MEF3 promoter luciferase reporter assay in H1299 cells; format: cell-based; conditions: 18 hrs, normalized to Renilla
Method in brief: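 H1299 cells were seeded at 2000 cells/well and adhered overnight. FuGENE 6 transfection used 60 ng/well pGL3-MEF3 promoter, 40 ng/well Six1, 30 ng/well Eya2 and 14 ng/well Renilla luciferase. After 10 h, cells were treated with varying test compound concentrations for 18 h. Dual-luciferase read-out after passive lysis, with Firefly normalised to Renilla.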

CtBP1 = CtBP1 (Homo sapiens, UniProt Q13363); experiment: CtBP1 enzymatic assay; format: biochemical; conditions: NADH oxidation, 340 nm
Method in brief: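 E. coli-expressed His-CtBP1 (2 μM) in PBS with NADH. Test compound was added at increasing concentrations in 100 μL reactions after a 2 min incubation at 30 °C. Substrate reduction followed as NADH disappearance at 340 nm by spectrophotometer. Activity expressed as nmol NADH/min/mg protein.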

CtBP1-E1A interaction [5] = molecular target: T2, CtBP1-E1A interaction; experiment: Competitive ELISA; format: binding; conditions: read-out: IC50, disruption of the CtBP1-E1A interaction
Method in brief: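 Plates coated with His-tagged CtBP1 (E. coli-expressed, Ni-affinity then size-exclusion purified) in 50 mM Tris pH 8.0, 250 mM NaCl, 1 h at 25 °C. Blocked 1 h with 1% BSA/0.05% Tween-20 in 50 mM Tris pH 8.0, 250 mM NaCl, 1 mM TCEP. GST-Ad5 E1A was added with increasing test compound concentrations in triplicate for 1 h at 25 °C. Detection used rabbit anti-GST (1:1500), then goat anti-rabbit (1:2500), 1 h each, and ABTS absorbance.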

lactate dehydrogenase = experiment: Lactate dehydrogenase enzymatic assay; format: biochemical
Method in brief: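 Lactate dehydrogenase at 5 nM in PBS with 100 μM NADH. Incubated with 5 μM pyruvate or varying test compound concentrations for 1 min at 30 °C. NADH consumption monitored spectrophotometrically at 340 nm; activity as nmol/min/mg protein.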

Structure (SMILES): CCCn1c(=O)c2[nH]c(C3CCCC3)nc2n(CCCOC(=O)c2ccc(S(=O)(=O)F)cc2)c1=O [FSCPX]
- disruption of the CtBP1-peptide interaction (in words) [1]: inactive; also recorded: unable to disrupt
- inhibition of the Six1-Eya2 interaction (Six1-Eya2 interaction): did not inhibit

Structure (SMILES): CCCCc1ccc(C(=O)O)nc1 [fusaric acid]
- disruption of the CtBP1-peptide interaction (in words) [1]: inactive; also recorded: unable to disrupt
- inhibition of the Six1-Eya2 interaction (Six1-Eya2 interaction): did not inhibit

Structure (SMILES): CSCCC(=O)C(=O)O [MTOB, 4-methylthio-2-oxobutanoic acid]
- disruption of the CtBP1-peptide interaction (in words) [1]: ineffective at disrupting the interaction; also recorded: unable to inhibit
- disruption of the CtBP1-E1A interaction (in words) (CtBP1-E1A interaction [2]): ineffective at disrupting the interaction; also recorded: unable to inhibit; also recorded: unable to affect the protein interaction

Structure (SMILES): O=C1C(SCCO)=C(SCCO)C(=O)c2ccccc21 [NSC95397]
- average GI50s over all cell lines (NCI 60 tumor-cell panel): 1.04 µM
- luciferase activity, E-cadherin promoter [3]: able to disrupt CtBP-mediated transcriptional repression; also recorded: increased with increasing concentrations; also recorded: can reverse CtBP-mediated transcriptional repression
- luciferase activity, MEF3 promoter [4]: unaltered; also recorded: has no effect
- IC50 ([1]; read-out: IC50, CtBP1-E1A peptide interaction, 3 μM CtBP1, 5 nM FITC-E1A peptide): 0.61 ± 0.12 µM
- disruption of the CtBP1-peptide interaction (in words) [1]: able to disrupt the interaction; also recorded: efficiently inhibits
- maximal activity as CtBP1 substrate (CtBP1): 28.5 ± 4.9 nmol/min/mg protein
- IC50 (CtBP1-E1A interaction [2]; read-out: IC50, inhibition of the CtBP1-E1A interaction): 2.9 µM
- disruption of the CtBP1-E1A interaction (in words) (CtBP1-E1A interaction [2]): able to disrupt the interaction; also recorded: efficiently inhibits
- inhibition of the Six1-Eya2 interaction (Six1-Eya2 interaction): did not inhibit; also recorded: does not inhibit; also recorded: did not detect a loss of AlphaScreen signal
- IC50 (CtBP1-E1A interaction [5]): 10 ± 1.3 µM
- inhibition of LDH (pyruvate reduction) (lactate dehydrogenase; 5 μM pyruvate, up to 100 μM compound): did not significantly inhibit; also recorded: unable to detect any inhibition; also recorded: unable to inhibit
- substrate of LDH (NADH consumption without pyruvate) (lactate dehydrogenase; increasing concentrations, no pyruvate): nor did it exhibit significant consumption of NADH; also recorded: did not detect a significant loss in NADH levels

Structure (SMILES): O=C1c2ccccc2C(=O)c2c(NCCc3ccc(O)cc3)ccc(NCCc3ccc(O)cc3)c21 [JFD00244]
- inhibition of the Six1-Eya2 interaction (Six1-Eya2 interaction): efficiently inhibited

Structure (SMILES): Nc1c(S(=O)(=O)O)cc(Nc2ccc(Nc3nc(Cl)nc(Nc4cccc(S(=O)(=O)O)c4)n3)c(S(=O)(=O)O)c2)c2c1C(=O)c1ccccc1C2=O [reactive blue 2]
- inhibition of the Six1-Eya2 interaction (Six1-Eya2 interaction): efficiently inhibited

Structure (SMILES): CC(=O)C(=O)O [pyruvate]
- LDH activity with substrate (lactate dehydrogenase): 9680 ± 558 nmol/min/mg protein

Structure (SMILES): O=C1O/C(=C/Br)CCC1c1cccc2ccccc12 (centres unmarked) [bromoenol lactone]
- inhibition of the Six1-Eya2 interaction (Six1-Eya2 interaction): efficiently inhibited

Structure (SMILES): O.c1cnc2c(c1)ccc1cccnc12 [10-phenanthroline monohydrate]
- inhibition of the Six1-Eya2 interaction (Six1-Eya2 interaction): efficiently inhibited
